From ChEMBL document CHEMBL4765301, “Discovery of novel TNNI3K inhibitor suppresses pyroptosis and apoptosis in murine myocardial infarction injury” (Eur J Med Chem, 2020)
Calls of active or inactive are those of the source. No cut-off for these calls is given here.

Assays:
H9c2 [1] = assay: Cytoprotective activity against OGD-induced cell death in rat H9c2 cells assessed as cell viability incubated for 24 hrs by LDH release assay; type: functional, cell-based; settings: dose 0.5-1 µM
Summary of the method: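 OGD-exposed H9c2 cells were treated with 0.5 or 1.0 µM inhibitor for 24 h. LDH released into the culture medium was measured with a commercial LDH cytotoxicity kit.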

[2] = molecular target: Mitogen-activated protein kinase 1 and 3 (ERK2 and ERK1) (Rattus norvegicus) (UniProt P63086+P21708); assay: Inhibition of ERK1/2 phosphorylation in rat H9c2 cells at 0.5 to 1 uM by Western blot analysis; type: cell-based; settings: dose 0.5-1 µM
Sequence of Mitogen-activated protein kinase 1 and 3 (ERK2 and ERK1) (Rattus norvegicus) (P21708 whole entry, looked up): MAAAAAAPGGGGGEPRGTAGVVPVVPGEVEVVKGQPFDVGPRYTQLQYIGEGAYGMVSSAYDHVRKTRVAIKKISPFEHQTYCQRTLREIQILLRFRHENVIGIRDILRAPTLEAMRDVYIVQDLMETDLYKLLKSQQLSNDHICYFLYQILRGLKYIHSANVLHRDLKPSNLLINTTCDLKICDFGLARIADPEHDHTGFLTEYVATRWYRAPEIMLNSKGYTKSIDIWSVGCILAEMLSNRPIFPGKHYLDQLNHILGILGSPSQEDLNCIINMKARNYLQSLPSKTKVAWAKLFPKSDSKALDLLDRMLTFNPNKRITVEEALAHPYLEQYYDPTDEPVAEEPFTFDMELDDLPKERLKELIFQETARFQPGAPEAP
Sequence of Mitogen-activated protein kinase 1 and 3 (ERK2 and ERK1) (Rattus norvegicus) (P63086 whole entry, looked up): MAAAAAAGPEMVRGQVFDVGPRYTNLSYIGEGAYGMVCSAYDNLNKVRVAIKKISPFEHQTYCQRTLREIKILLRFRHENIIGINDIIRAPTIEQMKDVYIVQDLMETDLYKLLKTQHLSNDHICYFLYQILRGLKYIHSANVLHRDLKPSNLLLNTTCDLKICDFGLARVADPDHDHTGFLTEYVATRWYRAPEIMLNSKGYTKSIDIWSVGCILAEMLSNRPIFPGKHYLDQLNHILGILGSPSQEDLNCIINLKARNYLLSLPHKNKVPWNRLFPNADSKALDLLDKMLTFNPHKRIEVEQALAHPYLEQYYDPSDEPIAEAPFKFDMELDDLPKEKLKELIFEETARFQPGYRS
Summary of the method: (§1)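 H9c2 cells under OGD were treated with saline or 0.5 or 1.0 µM inhibitor. Cells were trypsinised, washed in cold PBS, lysed in RIPA with sonication and centrifuged 30 min. Total protein was quantified and separated by SDS-PAGE, then transferred to PVDF. Blots were probed with primary and secondary antibodies and detected by ECL.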

Mus musculus [3] = assay: In vivo inhibition of TNNI3K in C57BL/6 mouse assessed as reduction in GSDMD at 25 mg/kg, ip administered for 28 days and measured on day 28 by immunohistochemical staining based fluorescence microscopy; type: functional, organism-based; settings: time 28.0 day
Summary of the method: (§2)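 Male C57BL/6 mice (5-6 weeks) with LAD-ligation MI; sham, saline or 25 mg/kg ip every two days, n=4, 28 days. Heart sections given EDTA (pH 8.0) or citrate (pH 6.0) microwave antigen retrieval, then primary antibody 30-40 min at 37°C. Detection by HRP polymer secondary with DAB (IHC) or fluorescent secondary (IF). Positive cells were quantified.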

[4] = molecular target: T1, Serine/threonine-protein kinase TNNI3K (Homo sapiens) (UniProt Q59H18); assay: Inhibition of TNNI3K (unknown origin) assessed as residual activity at 1 uM using biotinylated CTnI as substrate by HTRF analysis relative to control
T1 sequence (whole entry): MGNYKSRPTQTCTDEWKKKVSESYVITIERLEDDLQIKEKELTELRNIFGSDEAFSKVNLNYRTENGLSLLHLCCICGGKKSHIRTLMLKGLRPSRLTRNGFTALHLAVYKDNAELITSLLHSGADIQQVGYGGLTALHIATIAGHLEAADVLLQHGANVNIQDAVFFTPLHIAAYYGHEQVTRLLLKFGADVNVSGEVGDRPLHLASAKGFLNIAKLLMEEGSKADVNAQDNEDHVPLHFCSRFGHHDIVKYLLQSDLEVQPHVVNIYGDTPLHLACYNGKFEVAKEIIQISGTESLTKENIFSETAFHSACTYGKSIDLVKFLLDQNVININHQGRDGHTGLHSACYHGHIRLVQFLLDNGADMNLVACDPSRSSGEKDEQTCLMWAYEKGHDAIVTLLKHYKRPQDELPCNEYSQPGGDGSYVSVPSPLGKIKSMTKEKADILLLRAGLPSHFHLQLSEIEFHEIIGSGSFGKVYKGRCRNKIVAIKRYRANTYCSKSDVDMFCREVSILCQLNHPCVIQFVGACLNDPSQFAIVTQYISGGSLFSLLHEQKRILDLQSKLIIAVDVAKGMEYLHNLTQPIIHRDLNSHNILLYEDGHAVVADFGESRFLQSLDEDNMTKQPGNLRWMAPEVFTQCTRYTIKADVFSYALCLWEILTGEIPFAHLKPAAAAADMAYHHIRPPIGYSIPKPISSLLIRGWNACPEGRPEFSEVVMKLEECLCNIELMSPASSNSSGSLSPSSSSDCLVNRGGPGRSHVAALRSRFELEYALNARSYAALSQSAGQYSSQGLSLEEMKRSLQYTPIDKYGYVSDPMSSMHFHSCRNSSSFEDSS
Summary of the method: (§3)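 TNNI3K was assayed by HTRF using a GST-tagged TNNI3K kinase domain and a biotinylated cardiac troponin I substrate peptide, followed by the two HTRF detection reagents. Compounds were screened at 1.0 µM, then IC50s were determined.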

H9c2 [5] = assay: Inhibition of OGD-induced apoptosis in rat H9c2 cells assessed as late apoptotic cells at 0.5 uM incubated for 24 hrs by annexinV-FITC and PI staining based flow cytometry analysis (reference value: 9 %); type: functional
H9c2 [6] = assay: Inhibition of OGD-induced apoptosis in rat H9c2 cells assessed as viable cells at 0.5 uM incubated for 24 hrs by annexinV-FITC and PI staining based flow cytometry analysis (reference value: 85 %); type: functional
Mus musculus [7] = assay: In vivo inhibition of TNNI3K in C57BL/6 mouse at 25 mg/kg, ip administered for 28 days and measured on day 28 by immunohistochemical staining based fluorescence microscopy; type: functional, organism-based; settings: time 28.0 day; summary of the method: as §2
[8] = molecular target: T2, Serine/threonine-protein kinase TNNI3K (Homo sapiens, UniProt Q59H18); assay: Inhibition of TNNI3K (unknown origin) using biotinylated CTnI as substrate by HTRF analysis; summary of the method: as §3
T2 sequence (Q59H18 whole entry): T1 sequence (whole entry)

[9] = molecular target: Epidermal growth factor receptor (Homo sapiens) (UniProt P00533); assay: Inhibition of recombinant human EGFR (696 to end residues) assessed as residual activity at 1 uM using poly(Glu, Tyr) 4:1 as substrate incubated for 40 mins by [gamma-33P]-ATP scintillation counting based radiometry assay relative to control
Sequence of Epidermal growth factor receptor (Homo sapiens) (P00533 whole entry): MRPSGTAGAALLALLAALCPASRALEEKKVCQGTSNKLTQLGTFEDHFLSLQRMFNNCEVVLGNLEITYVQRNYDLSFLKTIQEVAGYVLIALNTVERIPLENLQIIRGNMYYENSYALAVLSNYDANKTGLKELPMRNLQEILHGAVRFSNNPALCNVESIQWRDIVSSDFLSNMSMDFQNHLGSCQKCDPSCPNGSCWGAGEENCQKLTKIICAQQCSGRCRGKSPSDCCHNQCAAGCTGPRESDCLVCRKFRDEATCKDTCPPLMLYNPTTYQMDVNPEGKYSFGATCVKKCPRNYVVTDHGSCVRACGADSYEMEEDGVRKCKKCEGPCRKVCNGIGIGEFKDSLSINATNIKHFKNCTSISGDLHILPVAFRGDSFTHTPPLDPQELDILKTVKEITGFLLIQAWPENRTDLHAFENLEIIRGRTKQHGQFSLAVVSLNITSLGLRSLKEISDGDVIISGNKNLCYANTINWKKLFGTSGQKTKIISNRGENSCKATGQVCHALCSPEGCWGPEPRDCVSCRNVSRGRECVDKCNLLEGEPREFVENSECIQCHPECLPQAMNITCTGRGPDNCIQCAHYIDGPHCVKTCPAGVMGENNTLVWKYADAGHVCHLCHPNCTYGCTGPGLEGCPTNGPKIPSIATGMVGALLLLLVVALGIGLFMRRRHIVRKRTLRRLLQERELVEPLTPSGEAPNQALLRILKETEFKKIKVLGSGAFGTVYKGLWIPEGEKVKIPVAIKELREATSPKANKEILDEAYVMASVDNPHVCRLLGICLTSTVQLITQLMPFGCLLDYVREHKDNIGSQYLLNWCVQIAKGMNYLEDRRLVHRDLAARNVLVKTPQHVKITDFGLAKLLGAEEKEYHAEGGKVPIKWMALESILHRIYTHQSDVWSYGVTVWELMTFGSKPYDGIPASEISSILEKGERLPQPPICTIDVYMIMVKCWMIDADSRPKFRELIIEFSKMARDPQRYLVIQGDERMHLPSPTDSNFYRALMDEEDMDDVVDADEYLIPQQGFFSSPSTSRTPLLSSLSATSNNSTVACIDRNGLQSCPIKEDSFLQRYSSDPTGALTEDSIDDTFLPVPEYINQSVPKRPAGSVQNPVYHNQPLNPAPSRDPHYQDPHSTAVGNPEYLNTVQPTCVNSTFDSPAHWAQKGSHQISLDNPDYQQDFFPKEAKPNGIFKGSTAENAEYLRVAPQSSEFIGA

H9c2 [10] = assay: Inhibition of OGD-induced apoptosis in rat H9c2 cells assessed as necrotic cells at 0.5 uM incubated for 24 hrs by annexinV-FITC and PI staining based flow cytometry analysis (reference value: 2.45 %); type: functional
H9c2 [11] = assay: Cytoprotective activity against OGD-induced cell death in rat H9c2 cells assessed as cell viability at 1 uM incubated for 24 hrs by MTT assay (reference value: 42.08 to 49.11 %); type: functional; settings: read-out: Activity
Mus musculus [12] = assay: Cardioprotective activity in C57BL/6 mouse model of myocardial infarction assessed as reduction in infarct area at 25 mg/kg, ip administered for 28 days and measured on day 28 by TTC staining based fluorescence microscopy; type: functional, organism-based; settings: time 28.0 day
Summary of the method: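 Male C57BL/6 mice (5-6 weeks); MI by permanent LAD ligation under ip ketamine (100mg/kg)/xylazine (10mg/kg) with ventilation; sham group operated without LAD occlusion. Post-MI mice randomised to sham, normal saline or inhibitor groups (n=4); 25 mg/kg given ip every two days. Hearts assessed after 28 days: TTC staining (infarct yellow-white, viable red), Masson's trichrome (blue collagen) and H&E.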

H9c2 [13] = assay: Inhibition of JNK phosphorylation in rat H9c2 cells at 0.5 to 1 uM by Western blot analysis; type: cell-based; settings: dose 0.5-1 µM; summary of the method: as §1
[14] = Toxicity in C57BL/6 mouse assessed as effect on morphology of main organs at 25 mg/kg, ip administered for 28 days and observed on day 28 by H and E staining based fluorescence microscopy; type: organism-based; settings: in vivo, 672 h, time 28 day
Summary of the method: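 Main organs of MI-model C57BL/6 mice, given 25 mg/kg ip every two days or sham-operated, examined by H&E staining of tissue sections for morphology.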

H9c2 [15] = assay: Inhibition of OGD-induced apoptosis in rat H9c2 cells assessed as reduction in NLRP3 level at 0.5 to 1 uM by Western blot analysis; type: functional, cell-based; settings: dose 0.5-1 µM; summary of the method: as §1
H9c2 [16] = assay: Inhibition of OGD-induced apoptosis in rat H9c2 cells incubated for 24 hrs by annexinV-FITC and PI staining based flow cytometry analysis; type: functional, cell-based; settings: dose 0.5-1 µM

Structure (SMILES): CN(C)CCCN1CCc2c(sc3ncnc(Nc4ccc(N(C)C)c(NC(=O)c5ccco5)c4)c23)C1
- Activity (H9c2 [1]): Dose-dependent effect
- inhibition [2]: inactive
- inhibition (Mus musculus [3]): Active
- Activity [4]: 28%
- inhibition at 0.5 µM (H9c2 [5]): 7.15%
- inhibition at 0.5 µM (H9c2 [6]): 87%
- inhibition (Mus musculus [7]): Active
- IC50 [8]: 240 nM
- Activity [9]: 81%
- inhibition at 0.5 µM (H9c2 [10]): 2.24%
- viability at 1 µM (H9c2 [11]): 73.8%
- Activity (Mus musculus [12]): Active
- inhibition (H9c2 [13]): inactive
- Activity [14]: Non-Toxic
- inhibition (H9c2 [15]): Active
- inhibition (H9c2 [16]): Dose-dependent effect
